# Activity calls are given as the source filed them. The rule behind the calls is not given here.
# Legend:
# [1] = target: T1, Signal transducer and activator of transcription 1-alpha/beta (Homo sapiens) (UniProt P42224); assay: Inhibition of STAT1 (unknown origin) expressed in IFN-gamma induced human HeLa cells at 50 uM incubated for 1 hr by luciferase reporter gene assay; assay type: cell-based
# T1 sequence (whole entry): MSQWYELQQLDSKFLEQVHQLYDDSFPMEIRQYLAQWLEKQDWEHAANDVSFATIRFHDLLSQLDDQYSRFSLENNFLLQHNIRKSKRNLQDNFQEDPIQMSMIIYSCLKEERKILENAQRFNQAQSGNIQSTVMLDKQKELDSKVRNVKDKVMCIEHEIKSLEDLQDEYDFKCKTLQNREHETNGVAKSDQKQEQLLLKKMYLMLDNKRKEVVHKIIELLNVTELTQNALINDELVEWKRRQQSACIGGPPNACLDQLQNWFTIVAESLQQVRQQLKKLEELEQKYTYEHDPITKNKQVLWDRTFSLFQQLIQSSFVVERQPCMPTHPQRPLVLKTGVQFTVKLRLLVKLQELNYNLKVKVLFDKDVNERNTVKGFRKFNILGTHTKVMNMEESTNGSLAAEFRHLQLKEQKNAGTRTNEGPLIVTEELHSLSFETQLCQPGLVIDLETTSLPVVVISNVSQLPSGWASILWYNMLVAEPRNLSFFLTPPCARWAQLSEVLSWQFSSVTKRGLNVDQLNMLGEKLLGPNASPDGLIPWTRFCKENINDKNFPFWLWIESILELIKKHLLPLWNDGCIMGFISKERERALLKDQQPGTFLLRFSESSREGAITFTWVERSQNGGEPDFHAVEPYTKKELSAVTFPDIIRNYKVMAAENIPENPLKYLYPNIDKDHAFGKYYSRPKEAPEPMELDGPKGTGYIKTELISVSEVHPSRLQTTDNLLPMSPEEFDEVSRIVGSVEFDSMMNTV
# [2] = target: T2, Signal transducer and activator of transcription 3 (Homo sapiens, UniProt P40763); assay: Inhibition of STAT3 (unknown origin) expressed in Oncostatin M induced human HeLa cells at 50 uM incubated for 1 hr by luciferase reporter gene assay; assay type: cell-based
# T2 sequence (P40763 whole entry): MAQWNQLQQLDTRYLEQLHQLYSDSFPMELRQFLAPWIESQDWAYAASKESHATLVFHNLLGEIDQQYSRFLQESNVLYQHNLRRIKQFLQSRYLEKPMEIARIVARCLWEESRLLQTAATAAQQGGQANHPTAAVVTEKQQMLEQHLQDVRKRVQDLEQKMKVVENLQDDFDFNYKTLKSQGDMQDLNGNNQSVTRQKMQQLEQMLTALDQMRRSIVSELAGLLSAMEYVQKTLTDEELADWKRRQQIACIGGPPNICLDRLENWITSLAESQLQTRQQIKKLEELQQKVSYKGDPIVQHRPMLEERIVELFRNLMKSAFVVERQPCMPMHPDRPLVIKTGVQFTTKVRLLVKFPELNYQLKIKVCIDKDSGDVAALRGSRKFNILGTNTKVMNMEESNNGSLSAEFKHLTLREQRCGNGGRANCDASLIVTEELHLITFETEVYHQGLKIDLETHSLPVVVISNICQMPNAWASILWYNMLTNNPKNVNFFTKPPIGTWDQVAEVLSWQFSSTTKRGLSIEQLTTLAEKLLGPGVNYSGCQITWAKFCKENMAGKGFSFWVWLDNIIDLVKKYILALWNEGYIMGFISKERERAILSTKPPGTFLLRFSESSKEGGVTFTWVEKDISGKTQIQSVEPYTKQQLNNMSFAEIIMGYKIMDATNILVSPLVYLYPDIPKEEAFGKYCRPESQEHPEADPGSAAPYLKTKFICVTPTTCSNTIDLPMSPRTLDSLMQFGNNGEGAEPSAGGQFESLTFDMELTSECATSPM
# [3] = target: T2, Signal transducer and activator of transcription 3; assay: Displacement of fluorescent peptide 5-FAM-G(pTyr)LPQTV-CONH2 from GST-tagged full-length human STAT3 preincubated for 60 mins followed by fluorescent peptide addition measured after 30 mins by fluorescence polarization assay
# How it was run: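 Full-length GST-STAT3 (100 nM) preincubated 60 min at room temperature with compound at various concentrations or vehicle, in 50 mM NaCl, 10 mM Hepes pH 7.5, 1 mM EDTA, 0.01% Triton X-100, 2 mM DTT. Labelled peptide then added to 10 nM final, 30 min room temperature. FP read with excitation 480, emission 535 (P and S pol).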
# [4] = target: T1, Signal transducer and activator of transcription 1-alpha/beta (Homo sapiens); assay: Displacement of fluorescent peptide 5-FAM-G(pTyr)YIKTE- CONH2 from GST-tagged human STAT1b preincubated for 60 mins followed by fluorescent peptide addition measured after 30 mins by fluorescence polarization assay
# How it was run: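 GST-tagged human STAT1b preincubated 60 min at room temperature with compound at various concentrations or vehicle in 50 mM NaCl, 10 mM Hepes pH 7.5, 1 mM EDTA, 0.01% Triton X-100, 2 mM DTT. Labelled peptide added to 10 nM final, 30 min room temperature. Fluorescence polarization read with excitation 480, emission 535.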
SMILES,inhibition [1] [%],inhibition [2],Activity [3],Activity [4]
COc1cc(CNc2nn[nH]n2)cc(Cl)c1OCc1cccc(C(=O)O)c1,10,36.9%,,
COc1cc(CNc2nn[nH]n2)cc(Cl)c1OCc1ccc(F)cc1,1.2,50.7%,,
COc1cc(CN(CC(=O)O)Cc2cc(Cl)c(OCc3ccc(C)cc3)c(OC)c2)cc(Cl)c1OCc1ccc(C)cc1,46,54.7%,,
COc1cc(CNc2nn[nH]n2)cc(OC)c1OCc1ccc([N+](=O)[O-])cc1,19.2,45.1%,,
COc1cc(CNc2nn[nH]n2)cc(Br)c1OCc1ccc([N+](=O)[O-])cc1,0,48%,,
CCCCCCCCCOc1cc(COc2c(Cl)cc(CNc3nn[nH]n3)cc2OC)ccc1[N+](=O)[O-],72.9,82.7%,,
COc1cc(CNc2nn[nH]n2)cc(Cl)c1OCc1ccc(C(=O)O)cc1,12.9,41.1%,,
COc1cc(CNc2nn[nH]n2)cc(Cl)c1OCc1ccc(OC(F)(F)F)cc1,11.7,51.1%,,
COc1cc(CNc2nn[nH]n2)cc(Cl)c1OCc1cccc([N+](=O)[O-])c1,9.2,40.1%,Active,
O=C(O)c1ccc(NC(=O)C2CC(=O)N(CCc3ccccc3)/C(=N/c3ccccc3)S2)cc1 (configuration not stated),,Active,,
COc1cc(CC(c2nn[nH]n2)c2nn[nH]n2)cc(Cl)c1OCc1ccc(C)cc1,17.7,38.6%,,
COc1cc(CNc2nn[nH]n2)cc(Cl)c1OCc1ccc(-n2nc(C)cc2C)cc1,13.9,2.6%,,
C=CCN1C(=O)C(CC(=O)Nc2ccc(C(=O)O)cc2)S/C1=N/c1cccc(Cl)c1 (configuration not stated),,Active,,
COc1cc(CNc2nn[nH]n2)cc(Cl)c1OCc1ccc([N+](=O)[O-])cc1[N+](=O)[O-],,40.1%,,
COc1cc(CNc2nn[nH]n2)cc(Cl)c1OCc1ccc(Cl)cc1,4.4,37.6%,,
COc1cc(CNc2nn[nH]n2)cc([N+](=O)[O-])c1OCc1ccc([N+](=O)[O-])cc1,6.4,36%,,
COc1cc(CNc2nn[nH]n2)cc(Cl)c1OCc1cccc(-c2ccccc2)c1,0,8.2%,,
COC(=O)c1ccc(COc2c(Cl)cc(CNc3nn[nH]n3)cc2OC)cc1,0,51.5%,,
COc1c(OCc2ccc([N+](=O)[O-])cc2)c(Cl)cc(CNc2nn[nH]n2)c1[N+](=O)[O-],16.5,19.6%,,
COc1cc(CNc2nn[nH]n2)ccc1OCc1ccc(C)cc1,0,43%,,
COc1cc(CNc2nn[nH]n2)cc(Cl)c1OCc1ccc(C(C)(C)C)cc1,0,11.9%,,

SMILES,inhibition [1] [%],inhibition [2],Activity [3],Activity [4]
CC1CCc2c(sc3ncn(Cc4ccc(C(=O)O)cc4)c(=O)c23)C1 (configuration not stated),,Active,,
COc1cc(CNc2nn[nH]n2)cc(I)c1OCc1ccc(C)cc1,16.5,62.7%,,
COC(=O)c1cccc(COc2c(Cl)cc(CNc3nn[nH]n3)cc2OC)c1,0,49.2%,,
COc1cc(C=O)cc(Cl)c1OCc1ccc([N+](=O)[O-])cc1,62.3,66.4%,Active,Active
COc1cc(CO)cc(Cl)c1OCc1ccc([N+](=O)[O-])cc1,43.6,66.4%,,
COc1cc(CN2C(=O)c3ccccc3C2=O)cc(Cl)c1OCc1ccc([N+](=O)[O-])cc1,44.5,95.9%,,
COc1cc(CC(C(=O)O)c2nn[nH]n2)cc(Cl)c1OCc1ccc(C)cc1 (configuration not stated),12.9,40.2%,,
O=[N+]([O-])c1ccc(COc2c(O)cc(CNc3nn[nH]n3)cc2Cl)cc1,0.6,25.3%,,
CCOc1cc(CNc2nn[nH]n2)cc(Cl)c1OCc1ccc([N+](=O)[O-])cc1,34.8,20.4%,,
COc1ccc([N+](=O)[O-])cc1COc1c(Cl)cc(CNc2nn[nH]n2)cc1OC,0,20.4%,,
C[C@@H]1CC(=O)c2c(ccc3c2C(=O)c2cccc(O)c2C3=O)C1,13.1,71%,,
COC(=O)Cc1c(C)c2ccc(OCc3nn[nH]n3)cc2oc1=O,,Active,,
COc1cc(CNc2nn[nH]n2)cc(Cl)c1OCc1ccc(C#N)cc1,13.2,37.4%,,
COc1cc(CNc2nn[nH]n2)cc(Cl)c1OCc1ccc(-c2nccs2)cc1,0,0%,,
COc1cc(CNCC(=O)O)cc(Cl)c1OCc1ccc([N+](=O)[O-])cc1,13.1,15.3%,,Active
COc1cc(CNc2nn[nH]n2)cc(Cl)c1OCc1ccc(SC)cc1,9.7,0%,,
COc1cc(CNc2nn[nH]n2)cc(Cl)c1OC(C)c1ccccc1 (configuration not stated),0,0%,,
COc1cc(CNc2nn[nH]n2)cc(Cl)c1OCc1ccc(C(F)(F)F)cc1,11.5,48.5%,,
CC(C)COC(=O)CN1C(=O)S/C(=C\c2ccc(C(=O)O)cc2)C1=O,,Active,,
COc1cc(CNc2nn[nH]n2)cc(Cl)c1OCc1cccc(COc2ccccc2)c1,0,0.7%,,
Oc1cc(CNc2nn[nH]n2)cc(Cl)c1OCc1ccccc1,20.4,30.8%,,

SMILES,inhibition [1] [%],inhibition [2],Activity [3],Activity [4]
COc1cc(CNc2nn[nH]n2)cc(Br)c1OCc1ccc(C)cc1,11.8,58.8%,,
CCCOc1cc(COc2c(Cl)cc(CNc3nn[nH]n3)cc2OC)ccc1[N+](=O)[O-],2.8,38.3%,,
COc1cc(CNc2nn[nH]n2)cc(Cl)c1OCc1cccc(C(N)=O)c1,15,15.9%,,
COc1cc(CNc2nn[nH]n2)ccc1OCc1c(Cl)cccc1Cl,,Active,,
COc1cc(CNc2nn[nH]n2)cc(Cl)c1OCc1ccccc1[N+](=O)[O-],1.1,31%,,
COc1cc(CCc2nn[nH]n2)cc(Cl)c1OCc1ccc(C)cc1,0,32.8%,,
COc1cc(CNc2nn[nH]n2)cc(Cl)c1OCc1ccc(C(N)=O)cc1,9.5,25.7%,,
Clc1cc(CNc2nn[nH]n2)cc(OCCCc2ccccc2)c1OCc1ccccc1,11.1,26.9%,,
COc1cc(CNc2nn[nH]n2)cc(Cl)c1OCc1ccc(OC2CCOCC2)cc1,0,4.1%,,
COc1cc(CNc2nn[nH]n2)cc(I)c1OCc1ccc([N+](=O)[O-])cc1,0,52.1%,,
COc1cc(CNc2nn[nH]n2)cc(Cl)c1OCc1ccc(C)cc1,11.1,53.9%,Active,inactive
COc1cc(CNc2nn[nH]n2)cc(Cl)c1OCc1ccc(-c2csc(C)n2)cc1,0,0%,,
COc1cc(CNC#N)cc(Cl)c1OCc1ccc([N+](=O)[O-])cc1,48.8,91.8%,Active,Active
COc1cc(NC#N)cc(Cl)c1OCc1ccc(C)cc1,10.8,50.2%,inactive,Active
CCOc1cc(CNc2nn[nH]n2)cc(I)c1OCc1ccc([N+](=O)[O-])cc1,15.1,32.4%,,
COc1cc(C=O)cc(Cl)c1OCc1ccc(C)cc1,31.4,52.4%,Active,Active
CCc1cc2c(cc1COc1c(Cl)cc(CNc3nn[nH]n3)cc1OC)C(C)(C)CCC2(C)C,72.7,77%,,
COc1cc(CC(C(=O)O)C(=O)O)cc(Cl)c1OCc1ccc(C)cc1,24.5,14.8%,,
CCCCCCOc1cc(COc2c(Cl)cc(CNc3nn[nH]n3)cc2OC)ccc1[N+](=O)[O-],59.3,60.1%,,

# — ChEMBL document CHEMBL3627693, “Novel aminotetrazole derivatives as selective STAT3 non-peptide inhibitors” (Eur J Med Chem, 2015)
